Only some compounds are listed: those with a hit (about 3.7% of all), similar ones and a draw of the others.
Granule exo inh = lytic granule exocytosis inhibition. TALL-104 LAMP-1 surface exposure, flow cytometry; cells stimulated with thapsigargin and PMA. inhibition, % at 10 µM. actives 0.66% (n = 360,000). AID 651702;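 active = inhibition above about 55%, limit read from the data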
MC4R antagonist = antagonists of human melanocortin 4 receptor (MC4R). P32245. actives 0.48% (n = 360,000). MC4R-expressing cells, MTII-stimulated cAMP, LANCE TR-FRET. inhibition, % at 6.5 µM;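 active = inhibition above its plate's cutoff, the mean of tested wells on that plate plus 3 SD, cut at about 29% in these data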;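 note: 0% = Melanotan II alone and 100% = Melanotan II plus saturating MCL0020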
Target sequence (P32245 whole entry, looked up): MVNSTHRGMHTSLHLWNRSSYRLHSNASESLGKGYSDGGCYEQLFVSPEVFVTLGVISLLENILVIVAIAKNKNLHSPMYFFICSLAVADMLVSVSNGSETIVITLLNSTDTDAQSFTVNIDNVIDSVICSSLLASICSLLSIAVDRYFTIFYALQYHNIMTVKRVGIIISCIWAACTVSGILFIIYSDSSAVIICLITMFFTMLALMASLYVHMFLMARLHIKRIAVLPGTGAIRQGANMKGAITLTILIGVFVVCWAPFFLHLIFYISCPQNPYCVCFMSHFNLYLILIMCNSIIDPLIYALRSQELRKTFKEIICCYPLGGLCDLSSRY
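Assay system: human MC4R-expressing U2OS cells; reagent: Melanotan II stimulation of cells; dosing: 6.5 µM single dose; timing: compound 30 min, challenge 1 h, detection 1 h; signal: TR-FRET cAMP assay; replicates: one well per compound, no replicates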
EBI2 block = EBI2 (human) antagonism; P32249; EBI2 beta-arrestin recruitment, luminescence, 7a,25-OHC stimulated; inhibition, % at 5 µM; actives 0.81% (n = 360,000); in the data active = inhibition above about 38%;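 note: enzyme fragment complementation signal reports receptor beta-arrestin coupling in cells; 0% = agonist plus DMSO wells and 100% = wells without agonist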
Myeloid diff 2 = compounds promoting myeloid differentiation; ER-HoxA9 myeloid progenitors, lysozyme-GFP differentiation, flow cytometry; calls only at 10 µM; actives 1% (n = 360,000);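 active = normalized GFP-positive differentiation at or above the plate's own cutoff, the solvent-only control mean plus 3 SD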;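 note: cells exposed to compound for four days before flow analysis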
MC4R ag barr = agonists of human melanocortin 4 receptor (MC4R) beta-arrestin; P32245; activation, % at 8.9 µM; AID 540308; U2OS MC4R beta-arrestin complementation, luminescence; percent of melanotan II response, DMSO zero; actives 0.98% (n = 360,000);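 active = activation above a per-plate cutoff, the mean activation of sample wells on that plate plus 3 SD, cut at about 8% in these data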
MC4R barr conf = human MC4R beta-arrestin agonism confirmation; shares compounds with MC4R ag barr; U2OS MC4R beta-arrestin recruitment, luminescence; scaled DMSO 0%, Melanotan II 100%; activation, % at 8.9 µM; actives 31% (n = 2,400); AID 602192;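 active = mean activation across replicates above the hit cutoff set in the earlier primary screen, cut at about 8% in these data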
MOR-DOR barr ag = OPRM1-OPRD1 heterodimer agonism counter-screen; shares compounds with MC4R ag barr; U2OS PathHunter beta-arrestin, beta-gal luminescence; percent of deltorphin B response, DMSO zero; activation, % at 9.2 µM; actives 5.8% (n = 2,400); AID 602194;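 active = mean activation across replicates exceeds the hit threshold derived in the earlier primary screen, cut at about 18% in these data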;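 note: 100% = deltorphin B at 0.9 µM final and 0% = DMSO alone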
* hit, by the source's call; i = inactive; · = not tested or not shown; ! = not active in a repeat.

SMILES | Granule exo inh | MC4R antagonist | EBI2 block | Myeloid diff 2 | MC4R ag barr | MC4R barr conf | MOR-DOR barr ag
CN(C)CCN(C(=O)/C=C/c1cccs1)c1nc2c(F)cc(F)cc2s1 | 65* | 8 | -1 | i | 21* | 5 | 14
CCOc1ccc(-c2cc(C(=O)Nc3cccc(C(F)(F)F)c3)[nH]n2)c(C)c1 | -4 | 4 | 30 | i | 11* | 6 | 5
CSc1ccccc1OCc1cc(C(=O)N2CCc3[nH]cnc3C2c2ccccn2)no1 (centres undefined) | -2 | 6 | -9 | i | 0 | · | ·
Cc1ccc(-c2nnc(N(C)C(=O)c3cccnc3)s2)cn1 | -1 | 1 | -7 | i | 1 | · | ·
CC1=CC(C)(C)n2c(O)c(N=NC(N)=S)c3cccc1c32 | 0 | 9 | -14 | i | 11* | 1 | 3
COc1cccc(CNC(=O)Cn2ncc3c(=O)oc4ccccc4c32)c1 | 0 | 3 | 0 | i | -2 | · | ·
CC(=O)NC(c1ccc(F)c(F)c1)c1nc(-c2cccc(C(C)C)c2)cs1 (centres undefined) | 8 | 0 | 10 | i | 1 | · | ·
O=C1N(Nc2ccccc2)C(c2ccc(Br)cc2)C12CCCCC2 (centres undefined) | -2 | -2 | -1 | i | 24* | 10* | 5
O=S(=O)(c1c(F)cccc1F)N(CCc1ccc(F)cc1)C[C@@H](O)COCc1ccccc1 | 11 | 6 | 15 | i | 2 | · | ·
CC(=O)C1=CCC(c2ccccc2)N(S(=O)(=O)c2cccc(C)c2)C1 (centres undefined) | 31 | · | -6 | i | · | · | ·
Cc1ccc(-c2nc3ccccc3o2)cc1NC(=S)NC(=O)c1cc2ccccc2o1 | -6 | 1 | 3 | i | 17* | 11* | 5
C=CCC[C@H](Cc1ccc(F)cc1)C(=O)OC[C@H](Cc1c[nH]c2ccccc12)NC(=O)[C@H](CC=C)CC(=O)N[C@H](CO)Cc1ccccc1 | -5 | 19 | 24 | i | 11* | 2 | 5
Cc1ccccc1OCC(=O)Nc1ccc2c(c1)C(=O)c1ccccc1C2=O | -3 | 2 | 0 | i | 22* | 8.9* | 4
Cc1cc(C)n(-c2nnc3n2N=C(c2ccccc2)CS3)n1 | 3 | 4 | -2 | i | -2 | · | ·
CC(=O)Nc1cc(-c2ccccc2N(C)C)cn2c(-c3ccccc3)cnc12 | 18 | 6 | 5 | i | 18* | 32* | 3
O=C(NCCc1ccccc1)C(c1cccs1)N(C(=O)c1csnn1)C1CC1 (centres undefined) | 0 | -6 | -15 | i | -2 | · | ·
Cc1cccc(N2CCN(C(=O)c3ccoc3C)CC2)c1C | -7 | 4 | -3 | i | 1 | · | ·
CCOc1ccc(NS(=O)(=O)c2ccc(SC)cc2)cc1 | -2 | 3 | 10 | i | 11* | 0 | 7
Cc1ccc(NC(=O)COc2coc(CN3CCc4ccccc43)cc2=O)cc1Cl | 30 | 8 | -1 | i | 12* | 5 | 25*
Cc1cc(C)cc(OCC(=O)OCc2cc([N+](=O)[O-])cc3c2OCOC3)c1 | 1 | 0 | 5 | i | 0 | · | ·
COc1nc(-c2ccccc2)cc(C(F)(F)F)n1 | 3 | -2 | 1 | i | 1 | · | ·
CC(=O)c1ccc(-c2cccc(-c3cc(=O)oc4ccc(C(C)(C)C)cc34)c2)cc1 | 2 | -32 | 25 | i | 0 | · | ·
COc1ccc(Cc2c(-c3ccc(OC)c(OC)c3)nc3cc(C)c(Br)c(C)n23)c(C)c1 | -9 | · | 22 | i | · | · | ·
O=C(CCl)Nc1cccc(S(=O)(=O)NC2=NCCC2)c1 | -2 | 0 | -9 | i | -3 | · | ·
CCOc1cc(C(=O)NC(C)CCc2ccccc2)cc(OCC)c1OCC (centres undefined) | 4 | 9 | 5 | i | 14* | 4 | 8

Source: PubChem BioAssay (several laboratories)
